ChEMBL document CHEMBL4665830, “Self-Adjuvanting Cancer Vaccines from Conjugation-Ready Lipid A Analogues and Synthetic Long Peptides” (J Med Chem, 2020)
Each block holds one compound with its values, some of them ahead of it. The source made the active and inactive calls. The calls are words filed in the database; no cut-off is given here. Where a SMILES comes first, the peptide text is derived from it. [ ]: non-standard residue; d: D form. The star is where a group is joined. X1 = CCCCCCCCCCC[C@H](CC(=O)N[C@H]1[C@H](OC[C@H](NC(=O)C[C@@H](CCCCCCCCCCC)OC(=O)CCCCCCCCC)C(=O)O)O[C@H](CNC(=O)COCCOCCOCCNC(=O)CCCN2C(=O)CC(*)C2=O)[C@@H](OP(=O)(O)O)[C@@H]1OC(=O)C[C@@H](CCCCCCCCCCC)OC(=O)CCCCCCCCC)OC(=O)CCCCCCCCC; X2 = CCCCCCCCCCC[C@H](CC(=O)N[C@H]1[C@H](OC[C@H](NC(=O)C[C@@H](CCCCCCCCCCC)OC(=O)CCCCCCCCC)C(=O)O)O[C@H](COC(=O)COCCOCCOCCNC(=O)CCCN2C(=O)CC(*)C2=O)[C@@H](OP(=O)(O)O)[C@@H]1OC(=O)C[C@@H](CCCCCCCCCCC)OC(=O)CCCCCCCCC)OC(=O)CCCCCCCCC; Mpa = O=C(O)CCS

How the values were obtained:
[1] = biological target: T1, Toll-like receptor 4 (Mus musculus) (UniProt Q9QUK6); experiment: Activation of TLR4 in C57BL/6 mouse dendritic cells assessed as induction of IL-12p40 secretion at 0.098 to 100 nM incubated for 24 hrs by ELISA; conditions: Dendritic cell, dose nM 0.098-100, time 24.0 hrs
T1 sequence (whole entry): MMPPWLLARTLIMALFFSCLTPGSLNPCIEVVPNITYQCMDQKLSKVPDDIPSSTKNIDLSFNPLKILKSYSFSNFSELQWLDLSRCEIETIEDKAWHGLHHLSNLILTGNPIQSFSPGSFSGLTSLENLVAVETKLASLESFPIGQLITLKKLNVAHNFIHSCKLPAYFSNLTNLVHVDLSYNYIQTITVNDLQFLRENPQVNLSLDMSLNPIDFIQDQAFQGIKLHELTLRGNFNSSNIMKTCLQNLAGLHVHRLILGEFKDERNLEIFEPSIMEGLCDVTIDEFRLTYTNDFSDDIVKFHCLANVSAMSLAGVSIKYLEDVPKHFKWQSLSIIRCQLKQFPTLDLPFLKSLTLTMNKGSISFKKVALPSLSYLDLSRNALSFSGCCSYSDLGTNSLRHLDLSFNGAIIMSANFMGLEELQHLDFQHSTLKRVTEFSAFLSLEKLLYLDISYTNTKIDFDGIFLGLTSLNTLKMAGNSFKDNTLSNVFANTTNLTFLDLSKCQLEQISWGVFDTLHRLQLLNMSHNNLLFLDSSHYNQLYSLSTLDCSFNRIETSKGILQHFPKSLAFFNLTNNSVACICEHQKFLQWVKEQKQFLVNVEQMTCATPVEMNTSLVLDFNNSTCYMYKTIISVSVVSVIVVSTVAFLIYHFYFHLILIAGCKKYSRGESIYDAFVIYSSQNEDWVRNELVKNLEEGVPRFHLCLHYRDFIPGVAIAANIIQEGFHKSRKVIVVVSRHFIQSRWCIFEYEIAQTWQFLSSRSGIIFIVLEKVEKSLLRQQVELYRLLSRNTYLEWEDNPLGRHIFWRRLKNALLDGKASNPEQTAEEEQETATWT
How it was run: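 D1 cells (immature spleen-derived DC line, C57BL/6 H-2b), 50 000 per well in R1-supplemented IMDM, given an equal volume of 2x compound in medium (500 μM DMSO stocks, sonicated 15 min). Incubated 24 h at 37 °C; IL-12p40 in supernatant measured by ELISA. MPLA served as TLR4 control; unconjugated peptide as negative control.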

Mus musculus [2] = experiment: Induction of T-cell activation in C57BL/6 mouse assessed as induction of SIINFEKL-specific T-cell responses in blood at 5 nmol dosed intradermally; format: functional, organism-based
B3Z = experiment: Induction of T-cell activation in SIINFEKL-specific mouse B3Z cells at 0.875 to 7 uM by colorimetry based in-vitro antigen presentation assay; format: functional; conditions: dose microM 0.875-7
Mus musculus [3] = experiment: Induction of T-cell activation in C57BL/6 mouse assessed as induction of specific killing of the SIINFEKL-loaded target cells in spleen at 5 nmol dosed intradermally followed by booster dose after 14 days and 1 week later injection of cells loaded with SIINFEKL peptide and measured after 18 hrs post last dose by CFSE staining based flow cytometric analysis; format: functional, organism-based; conditions: time 21.0 day
Mus musculus [4] = experiment: Induction of T-cell activation in C57BL/6 mouse assessed as induction of SIINFEKL-specific T-cell responses in inguinal lymph nodes at 5 nmol dosed intradermally followed by booster dose after 14 days and measured after 8 days; format: functional, organism-based; conditions: time 22.0 day
Mus musculus [5] = experiment: Induction of T-cell activation in C57BL/6 mouse assessed as induction of SIINFEKL-specific T-cell responses in spleen at 5 nmol dosed intradermally followed by booster dose after 14 days and measured after 8 days; format: functional, organism-based; conditions: time 22.0 day
Mus musculus [6] = experiment: Induction of T-cell activation in C57BL/6 mouse assessed as induction of differentiation into effector memory T cells at 5 nmol dosed intradermally followed by booster dose after 14 days and measured after 7 days; format: functional, organism-based; conditions: time 21.0 day
Mus musculus [7] = experiment: Induction of T-cell activation in C57BL/6 mouse assessed as induction of differentiation into memory CD127+/KLRG1low responses at 5 nmol dosed intradermally followed by booster dose after 14 days and measured after 7 days; format: functional, organism-based; conditions: time 21.0 day
Mus musculus [8] = experiment: Induction of T-cell activation in C57BL/6 mouse assessed as increase in SIINFEKL-specific CD8+ T cells level in inguinal lymph nodes at 5 nmol dosed intradermally followed by booster dose after 14 days and 1 week later injection of cells loaded with SIINFEKL peptide and measured after 18 hrs post last dose by CFSE staining based flow cytometric analysis; format: functional, organism-based; conditions: time 21.0 day
Mus musculus [9] = experiment: Induction of T-cell activation in C57BL/6 mouse assessed as induction of SIINFEKL-specific T-cell responses in blood at 5 nmol dosed intradermally followed by booster dose after 14 days and measured after 7 days; format: functional, organism-based; conditions: time 21.0 day

SMILES: CCCCCCCCCCC[C@H](CC(=O)N[C@H]1[C@H](OC[C@H](NC(=O)C[C@@H](CCCCCCCCCCC)OC(=O)CCCCCCCCC)C(=O)O)O[C@H](CNC(=O)COCCOCCOCCNC(C)=O)[C@@H](OP(=O)(O)O)[C@@H]1OC(=O)C[C@@H](CCCCCCCCCCC)OC(=O)CCCCCCCCC)OC(=O)CCCCCCCCC
Activity ([1]; filed as activator): Active

SMILES: CCCCCCCCCCC[C@H](CC(=O)N[C@H]1[C@H](OC[C@H](NC(=O)C[C@@H](CCCCCCCCCCC)OC(=O)CCCCCCCCC)C(=O)O)O[C@H](CNC(=O)COCCOCCOCCNC(=O)CCCN2C(=O)CC(SCCC(=O)N[C@@H](CC(=O)O)C(=O)N[C@@H](CCC(=O)O)C(=O)N[C@H](C(=O)N[C@@H](CO)C(=O)NCC(=O)N[C@@H](CC(C)C)C(=O)N[C@@H](CCC(=O)O)C(=O)N[C@@H](CCC(N)=O)C(=O)N[C@@H](CC(C)C)C(=O)N[C@@H](CCC(=O)O)C(=O)N[C@@H](CO)C(=O)N[C@H](C(=O)N[C@H](C(=O)N[C@@H](CC(N)=O)C(=O)N[C@@H](Cc3ccccc3)C(=O)N[C@@H](CCC(=O)O)C(=O)N[C@@H](CCCCN)C(=O)N[C@@H](CC(C)C)C(=O)N[C@@H](C)C(=O)N[C@@H](C)C(=O)N[C@@H](C)C(=O)N[C@@H](C)C(=O)N[C@@H](C)C(=O)N[C@@H](CCCCN)C(N)=O)[C@@H](C)CC)[C@@H](C)CC)C(C)C)C2=O)[C@@H](OP(=O)(O)O)[C@@H]1OC(=O)C[C@@H](CCCCCCCCCCC)OC(=O)CCCCCCCCC)OC(=O)CCCCCCCCC (stereo not given in full) ([Mpa](X1)DEVSGLEQLESIINFEKLAAAAAK-NH2)
Activity [1]: inactive
Activity (Mus musculus [3]): Active
Activity (Mus musculus [4]): Active
Activity (Mus musculus [2]): Active
Activity (Mus musculus [5]): Active
Activity (B3Z): Active
Activity (Mus musculus [6]): Active
Activity (Mus musculus [7]): Active
Activity (Mus musculus [8]): Active
Activity (Mus musculus [9]): Active

SMILES: CCCCCCCCCCC[C@H](CC(=O)N[C@H]1[C@H](OC[C@H](NC(=O)C[C@@H](CCCCCCCCCCC)OC(=O)CCCCCCCCC)C(=O)O)O[C@H](COC(=O)COCCOCCOCCNC(=O)CCCN2C(=O)CC(SCCC(=O)N[C@@H](CC(=O)O)C(=O)N[C@@H](CCC(=O)O)C(=O)N[C@H](C(=O)N[C@@H](CO)C(=O)NCC(=O)N[C@@H](CC(C)C)C(=O)N[C@@H](CCC(=O)O)C(=O)N[C@@H](CCC(N)=O)C(=O)N[C@@H](CC(C)C)C(=O)N[C@@H](CCC(=O)O)C(=O)N[C@@H](CO)C(=O)N[C@H](C(=O)N[C@H](C(=O)N[C@@H](CC(N)=O)C(=O)N[C@@H](Cc3ccccc3)C(=O)N[C@@H](CCC(=O)O)C(=O)N[C@@H](CCCCN)C(=O)N[C@@H](CC(C)C)C(=O)N[C@@H](C)C(=O)N[C@@H](C)C(=O)N[C@@H](C)C(=O)N[C@@H](C)C(=O)N[C@@H](C)C(=O)N[C@@H](CCCCN)C(N)=O)[C@@H](C)CC)[C@@H](C)CC)C(C)C)C2=O)[C@@H](OP(=O)(O)O)[C@@H]1OC(=O)C[C@@H](CCCCCCCCCCC)OC(=O)CCCCCCCCC)OC(=O)CCCCCCCCC (stereo not given in full) ([Mpa](X2)DEVSGLEQLESIINFEKLAAAAAK-NH2)
Activity ([1]; filed as activator): Active
Activity (Mus musculus [4]): Active
Activity (Mus musculus [2]): Active
Activity (Mus musculus [5]): Active
Activity (B3Z): Active
Activity (Mus musculus [6]): Active
Activity (Mus musculus [7]): Active
Activity (Mus musculus [9]): Active

Now from value to compound, other results behind:

Activity ([1]; filed as activator): Active
SMILES: CCCCCCCCCCC[C@@H](O)CC(=O)N[C@@H]1[C@@H](OC(=O)C[C@H](O)CCCCCCCCCCC)[C@H](O)[C@@H](CO[C@@H]2O[C@H](CO)[C@@H](OP(=O)(O)O)[C@H](OC(=O)C[C@@H](CCCCCCCCCCC)OC(=O)CCCCCCCCC)[C@H]2NC(=O)C[C@@H](CCCCCCCCCCC)OC(=O)CCCCCCCCC)O[C@H]1O

Activity ([1]; filed as activator): Active
SMILES: CCCCCCCCCCC[C@H](CC(=O)N[C@H]1[C@H](OC[C@H](NC(=O)C[C@@H](CCCCCCCCCCC)OC(=O)CCCCCCCCC)C(=O)O)O[C@H](CO)[C@@H](OP(=O)(O)O)[C@@H]1OC(=O)C[C@@H](CCCCCCCCCCC)OC(=O)CCCCCCCCC)OC(=O)CCCCCCCCC
Activity (Mus musculus [2]): Active
Activity (B3Z): Active

Activity [1]: inactive
SMILES: CCCCCCCCCCC[C@H](CC(=O)N[C@H]1[C@H](OC[C@H](NC(=O)C[C@@H](CCCCCCCCCCC)OC(=O)CCCCCCCCC)C(=O)O)O[C@H](COC(=O)CCCCCCCCCCNC(C)=O)[C@@H](OP(=O)(O)O)[C@@H]1OC(=O)C[C@@H](CCCCCCCCCCC)OC(=O)CCCCCCCCC)OC(=O)CCCCCCCCC

Activity ([1]; filed as activator): Active
SMILES: CCCCCCCCCCC[C@H](CC(=O)N[C@H]1[C@H](OC[C@H](NC(=O)C[C@@H](CCCCCCCCCCC)OC(=O)CCCCCCCCC)C(=O)O)O[C@H](COC(=O)COCCOCCOCCNC(C)=O)[C@@H](OP(=O)(O)O)[C@@H]1OC(=O)C[C@@H](CCCCCCCCCCC)OC(=O)CCCCCCCCC)OC(=O)CCCCCCCCC
